Laboratory results: ChEMBL document CHEMBL1132271, “1-Benzopyran-4-one antioxidants as aldose reductase inhibitors” (J Med Chem, 1999)

Assays:
[1] = target: T1, Aldo-keto reductase family 1 member A1 (Bos taurus, UniProt Q3ZCJ2); test: The compound was tested for Inhibitory effect against Aldose reductase 1 in bovine kidneys
Procedure, shortened: (§1)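 Run at 37 °C with 20 mM D-glucuronate and 0.12 mM NADPH in 0.1 M sodium phosphate pH 7.20. Inhibitor added in DMSO, 1% final. Blank without substrate.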

[2] = target: Aldo-keto reductase family 1 member B1 (Bos taurus) (UniProt P16116); test: (§2) Compound was tested for Ratio of IC50(ALR1)/(ALR2)
Procedure, shortened: (§3)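 Ratio of IC50 values. ALR1 (bovine kidney; 20 mM D-glucuronate, 0.12 mM NADPH, pH 7.20) and ALR2 (bovine lens; 4.7 mM D,L-glyceraldehyde, 0.11 mM NADPH, pH 6.80). Both enzymes at 3.5 mU/mL, 37 °C, 1% DMSO. IC50 from log dose–inhibition curves in duplicate.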

[3] = target: T2, Aldo-keto reductase family 1 member B1 (Bos taurus, UniProt P16116); test: Inhibition of Aldose reductase 2 of bovine lens
Procedure, shortened: (§4)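 ALR2 partly purified from bovine lens (DEAE chromatography), 3.5 mU/mL. Run at 37 °C with 4.7 mM D,L-glyceraldehyde and 0.11 mM NADPH in 0.25 M sodium phosphate pH 6.80 with 0.38 M ammonium sulfate. Inhibitor added in DMSO, 1% final. Blank without substrate.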

[4] = The compound was tested for the pKa (+/-SD) values at 25 degree C; assay type: physicochemical
Procedure, shortened: (§5)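 Compound solution added to buffers at ionic strength 0.1 M, pH stepped by 0.25 unit. UV–vis spectra recorded and pH measured with a calibrated electrode. pKa calculated from absorbance change at λmax of the dissociated form, then corrected for ionic strength.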

[5] = test system: Aldo-keto reductase family 1 member A1, aldehyde reductase ALR1 (Bos taurus); test: The compound was tested for Inhibitory effect uM; conditions: concentration not given here
[6] = target: T2, Aldo-keto reductase family 1 member B1; test: Inhibition of ALR2 (aldose reductase) of bovine lens; procedure, shortened: as §4
[7] = target: Aldo-keto reductase family 1 member B1 (Bos taurus) (UniProt P16116); test: The compound was tested for Inhibitory effect uM; conditions: concentration not given here
[8] = test system: Liposome; test: Antioxidant action tested in AAPH-induced malondialdehyde (MDA) liposomes after 60 min; assay type: functional
Procedure, shortened: (§6)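 Lipid (LA, 2 mg/mL) suspended in 50 mM Tris pH 7.4 and extruded into micelles with test antioxidant at 0.2 mM final. Peroxidation started with AAPH (10 mM), 37 °C in shaking water bath. Aliquots taken at intervals, mixed with 20% TCA, then 0.67% TBA, boiled 10 min, hexane-extracted. MDA read at 535 nm (ε 1.49×10^5). Means ± SE.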

[9] = test system: Liposome; test: Antioxidant action tested in AAPH-induced malondialdehyde (MDA) liposomes after 30 min; assay type: functional; procedure, shortened: as §6
[10] = test system: Liposome; test: Antioxidant action tested inAAPH-induced malondialdehyde (MDA) liposomes after 40 min; assay type: functional, subcellular; procedure, shortened: as §6
[11] = test system: Liposome; test: Antioxidant action tested in AAPH-induced malondialdehyde (MDA) liposomes after 15 min; assay type: functional; procedure, shortened: as §6
[12] = test system: Liposome; test: Antioxidant action tested in AAPH-induced malondialdehyde (MDA) liposomes after 5 min; assay type: functional; procedure, shortened: as §6
[13] = target: Aldo-keto reductase family 1 member B1 (Bos taurus) (UniProt P16116); test: The compound was tested for Inhibitory effect against ALR2 in bovine lenses at 77 uM; assay type: tissue-based; conditions: Lens of camera-type eye; procedure, shortened: as §4
[14] = test system: Liposome; test: Antioxidant action tested in AAPH-induced malondialdehyde (MDA) of liposomes after 60 min; assay type: functional; procedure, shortened: as §6
[15] = test system: Liposome; test: Antioxidant action tested in AAPH-induced malondialdehyde (MDA) of liposomes after 40 min; assay type: functional; procedure, shortened: as §6
[16] = test system: Liposome; test: Antioxidant action tested in AAPH-induced malondialdehyde (MDA) of liposomes after 30 min; assay type: functional; procedure, shortened: as §6
[17] = target: T1, Aldo-keto reductase family 1 member A1; test: The compound was tested for Inhibitory effect against ALR1 in bovine kidneys; assay type: tissue-based, Kidney; procedure, shortened: as §1
[18] = as §2; procedure, shortened: as §3
[19] = test system: Liposome; test: Antioxidant action tested in AAPH-induced malondialdehyde (MDA) of liposomes after 5 min; assay type: functional; procedure, shortened: as §6
[20] = test system: Liposome; test: Antioxidant action tested in AAPH-induced malondialdehyde (MDA) of liposomes after 15 min; assay type: functional; procedure, shortened: as §6
[21] = Proton dissociation constant pKa was determined at 25 degree C; assay type: physicochemical; procedure, shortened: as §5

T1 sequence (Q3ZCJ2 2-325 limits assumed): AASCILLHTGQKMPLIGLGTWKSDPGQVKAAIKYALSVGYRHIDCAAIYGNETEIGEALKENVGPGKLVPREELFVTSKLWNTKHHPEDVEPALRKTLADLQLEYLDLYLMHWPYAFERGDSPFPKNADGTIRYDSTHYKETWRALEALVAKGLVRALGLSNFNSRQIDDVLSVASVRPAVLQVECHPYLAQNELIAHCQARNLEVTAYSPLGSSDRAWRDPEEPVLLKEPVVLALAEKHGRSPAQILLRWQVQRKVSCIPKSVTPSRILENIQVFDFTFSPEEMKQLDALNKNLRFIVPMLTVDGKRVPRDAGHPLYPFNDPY

What does the source list for `O=c1ccoc2cc(O)ccc12`?
IC50 [1]: 114 µM; Ratio [2]: 1; IC50 [3]: 137 µM

For `O=c1cc(-c2ccccc2)oc2cc(O)c([N+](=O)[O-])cc12`, which pKa [4] is on record?
Its pKa is 5.3.

And the inhibition [5]?
Its inhibition is 27.5%.

What about the IC50 [6] of the same molecule?
The IC50 was 3.87 µM.

With `COc1ccc(Cc2cc(=O)c3ccc(OC)cc3o2)cc1` as the molecule, how does the inhibition [7] read?
Its inhibition is 0%.

With `O=c1cc(CCc2ccc(O)cc2)oc2cc(O)ccc12` as the molecule, how does the IC50 [3] read?
The IC50 was 41 µM.

With `Cc1oc2cc(O)ccc2c(=O)c1Cc1ccc(O)cc1` as the molecule, how does the IC50 [3] read?
Its IC50 is 85.7 µM.

What does the source list for `O=c1cc(Cc2ccc(O)cc2)oc2cc(O)ccc12`?
Activity [8]: 1.81 nM ml-1; IC50 [1]: 16.8 µM; Activity [9]: 1.9 nM ml-1; Activity [10]: 2.1 nM ml-1; Activity [11]: 1.95 nM ml-1; Ratio [2]: 6.7; Activity [12]: 2.02 nM ml-1; IC50 [3]: 2.5 µM

For `O=c1c(Cc2ccccc2)c(Cc2ccc(O)cc2)oc2cc(O)ccc12`, which IC50 [3] is on record?
The IC50 was 14.2 µM.

With `COc1ccc2c(=O)c(Cc3ccc(O)cc3)coc2c1` as the molecule, how does the inhibition [13] read?
The inhibition was 18%.

For `O=c1cc(Cc2ccc(O)c(O)c2)oc2cc(O)ccc12`, which Activity [14] is on record?
The Activity was 1.53 nM ml-1.

What about the Activity [15] of the same molecule?
Its Activity is 0.852 nM ml-1.

What about the Activity [16] of the same molecule?
The Activity was 1.07 nM ml-1.

And the IC50 [6]?
Its IC50 is 3.14 µM.

And the IC50 [17]?
Its IC50 is 13.2 µM.

What about the Ratio [18] of the same molecule?
Its Ratio is 4.2.

And the Activity [19]?
Its Activity is 0.935 nM ml-1.

What about the Activity [20] of the same molecule?
Its Activity is 1.18 nM ml-1.

With `O=c1c(Cc2ccc(-c3ccccc3)cc2)c(Cc2ccc(O)cc2)oc2cc(O)ccc12` as the molecule, how does the inhibition [7] read?
The inhibition was 0%.

Which inhibition [7] does the source give for `COc1ccc2c(=O)cc(Cc3ccc(O)cc3)oc2c1` here?
The inhibition was 37%.

For `O=c1cc(Cc2ccc3ccccc3c2)oc2cc(O)ccc12`, which IC50 [3] is on record?
Its IC50 is 22.3 µM.

Which inhibition [7] does the source give for `O=c1cc(-c2ccccc2)oc2cccc(O)c12` here?
The inhibition was 0%.

For `O=c1c(Cc2ccc(O)cc2)coc2cc(O)ccc12`, which IC50 [6] is on record?
Its IC50 is 60.5 µM.

With `O=c1cc(Cc2ccccc2)oc2cc(O)ccc12` as the molecule, how does the IC50 [1] read?
Its IC50 is 39.2 µM.

What about the Ratio [2] of the same molecule?
Its Ratio is 5.9.

What about the IC50 [3] of the same molecule?
Its IC50 is 6.61 µM.

For `O=C(O)Cc1ccc2c(=O)cc(Cc3ccc(O)cc3)oc2c1`, which IC50 [1] is on record?
Its IC50 is 128 µM.

And the Ratio [2]?
Its Ratio is 98.5.

And the IC50 [3]?
The IC50 was 1.3 µM.

With `COc1ccc(Cc2cc(=O)c3ccc(O)cc3o2)cc1` as the molecule, how does the IC50 [1] read?
The IC50 was 16.6 µM.

And the Ratio [2]?
The Ratio was 2.4.

And the pKa [21]?
Its pKa is 7.35.

And the IC50 [3]?
The IC50 was 7.01 µM.

Which Activity [14] does the source give for `Cc1cc(C(C)(C)C)c(O)c(C(C)(C)C)c1` here?
The Activity was 0.937 nM ml-1.

What about the Activity [15] of the same molecule?
The Activity was 1.23 nM ml-1.

And the Activity [16]?
Its Activity is 1.33 nM ml-1.

What about the Activity [19] of the same molecule?
Its Activity is 1.62 nM ml-1.

What about the Activity [20] of the same molecule?
Its Activity is 1.33 nM ml-1.

With `COc1ccc2c(=O)cc(-c3ccccc3)oc2c1` as the molecule, how does the inhibition [7] read?
The inhibition was 32%.

Which IC50 [3] does the source give for `O=c1cc(CCCc2ccc(O)cc2)oc2cc(O)ccc12` here?
The IC50 was 29.4 µM.

With `COc1ccc2oc(Cc3ccc(O)cc3)cc(=O)c2c1` as the molecule, how does the inhibition [7] read?
Its inhibition is 40%.

Which IC50 [6] does the source give for `O=c1cc(-c2ccc(O)c(O)c2)oc2cc(O)cc(O)c12` [LUTEOLIN] here?
The IC50 was 9.57 µM.

With `O=c1cc(Cc2ccc(O)cc2)oc2ccc(O)cc12` as the molecule, how does the Activity [8] read?
The Activity was 1.27 nM ml-1.

What about the Activity [15] of the same molecule?
The Activity was 1.29 nM ml-1.

And the Activity [16]?
Its Activity is 1.46 nM ml-1.

And the Activity [11]?
The Activity was 1.54 nM ml-1.

And the Activity [19]?
Its Activity is 1.19 nM ml-1.

What about the pKa [21] of the same molecule?
Its pKa is 8.89.

What about the IC50 [3] of the same molecule?
Its IC50 is 13.1 µM.

With `O=c1cc(-c2ccc(O)c(O)c2)oc2cc(O)ccc12` as the molecule, how does the IC50 [6] read?
Its IC50 is 6.52 µM.

Which IC50 [3] does the source give for `O=C(O)c1ccc2c(=O)cc(Cc3ccc(O)cc3)oc2c1` here?
Its IC50 is 10.9 µM.

Which IC50 [3] does the source give for `O=c1cc(C(c2ccccc2)c2ccccc2)oc2cc(O)ccc12` here?
The IC50 was 10.9 µM.

With `O=c1c(O)c(-c2ccccc2)oc2ccccc12` as the molecule, how does the inhibition [7] read?
Its inhibition is 0%.
